Assay results collected from several papers.
Protocols differ between the studies behind these lines.
Target: Serine/threonine-protein kinase D3 (PRKD3, Homo sapiens, UniProt O94806)
One construct used (O94806 1-890): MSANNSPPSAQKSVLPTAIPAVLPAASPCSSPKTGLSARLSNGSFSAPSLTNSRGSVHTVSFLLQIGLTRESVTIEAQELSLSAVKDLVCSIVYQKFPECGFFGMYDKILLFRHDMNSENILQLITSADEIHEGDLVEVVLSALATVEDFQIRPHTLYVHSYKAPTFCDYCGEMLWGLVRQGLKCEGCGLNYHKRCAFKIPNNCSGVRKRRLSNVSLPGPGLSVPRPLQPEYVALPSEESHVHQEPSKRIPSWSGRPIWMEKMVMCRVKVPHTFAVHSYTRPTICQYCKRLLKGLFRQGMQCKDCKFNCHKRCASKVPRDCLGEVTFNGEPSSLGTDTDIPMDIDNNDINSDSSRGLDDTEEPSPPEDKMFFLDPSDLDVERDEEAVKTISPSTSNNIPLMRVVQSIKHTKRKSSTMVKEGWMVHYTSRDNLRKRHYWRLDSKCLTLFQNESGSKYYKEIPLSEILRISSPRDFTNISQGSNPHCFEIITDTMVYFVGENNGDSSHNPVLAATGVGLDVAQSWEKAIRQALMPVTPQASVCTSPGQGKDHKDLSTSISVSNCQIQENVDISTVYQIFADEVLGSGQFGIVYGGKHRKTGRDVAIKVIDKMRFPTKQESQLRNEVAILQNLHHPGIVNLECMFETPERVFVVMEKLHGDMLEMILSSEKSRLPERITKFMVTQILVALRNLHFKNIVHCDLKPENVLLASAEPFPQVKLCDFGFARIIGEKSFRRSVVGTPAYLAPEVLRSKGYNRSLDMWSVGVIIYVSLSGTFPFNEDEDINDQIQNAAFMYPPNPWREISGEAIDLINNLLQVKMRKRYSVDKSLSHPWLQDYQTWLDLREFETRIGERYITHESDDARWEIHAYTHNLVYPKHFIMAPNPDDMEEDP

CN(C)c1nccc(-c2cnc3ncccn23)n1 — remaining binding (binding; 1 µM): 100%
FC(F)(F)c1ccc2c(c1)nc(-c1cccnc1)n2C1CC1 — remaining binding (cell-free assay; competition with immobilised ligand; 1 µM): 100%
COc1ncc2cc3ccccc3nc2c1C#N — remaining binding (cell-free assay; competition with immobilised ligand; 5 µM): 100%
COc1ccnn2ncc(-c3ccnc(N(C)C)n3)c12 — remaining binding (binding; 1 µM): 100%
C[C@@H](c1ccc(-n2cnc3c(N)ncnc32)cc1)N1CCc2nn(C)c(Cc3ccccc3)c2C1=O — remaining binding (binding; competition with immobilised ligand; 0.1 µM): 85%
O=C(NCC1CCOCC1)c1n[nH]cc1NC(=O)c1c(F)cccc1F — remaining binding (binding; competition with immobilised ligand; 1 µM): 97%
COc1cccc(CNC(=O)c2nc3scc(COCc4ccc(C(=O)O)cc4)c3c(=O)[nH]2)c1 — remaining binding (cell-free assay; competition with immobilised ligand; 1 µM): 100%
Nc1ncc2c(n1)-c1c([nH]c3ccc(C#CC4CC4)cc13)CCCC2 — remaining binding (binding; competition with immobilised ligand; 1 µM): 61%
N[C@H]1CCN(c2nccc(-c3cnn4ncccc34)n2)C1 — remaining binding (binding; 1 µM): 91%
c1cncc(-c2cccc(Nc3nccc(NC4CCCCC4)n3)c2)c1 — remaining binding (binding; competition with immobilised ligand; 10 µM): 7.4%
CNC(=O)[C@@H]1CC[C@@H](n2c(-c3ccc4cnccc4c3)nc3ccc(C(=O)NCc4cccc(C(N)=O)c4)cc32)C1 — remaining binding (binding; competition with immobilised ligand; 1 µM): 91%
COc1ccc2cc(OCC3(C(=O)O)CN(C(=O)c4ccc(F)cc4)C3)ccc2c1 — remaining binding (cell-free assay; competition with immobilised ligand; 1 µM): 91%
Cc1cnc(Nc2ccc(C(=O)N3CCC(N4CCCC4)CC3)cc2)nc1-c1cc2ccccc2s1 — remaining binding (binding; competition with immobilised ligand; 1 µM): 37%
CN(CCCC(F)(F)F)c1nccc(-c2cnn3ncccc23)n1 — remaining binding (binding; 1 µM): 100%
O=C(c1ccc(Nc2ncc(Cl)c(-c3ccc(Cl)s3)n2)cc1)N1CCC(N2CCCC2)CC1 — remaining binding (binding; competition with immobilised ligand; 1 µM): 3.6%
CN(C)C(=O)Cn1cc(-c2nc(C3(c4ccc(-c5cnc(N)nc5)cc4)CC3)no2)cn1 — remaining binding (cell-free assay; competition with immobilised ligand; 1 µM): 92%
Cc1cnn2ncc(-c3ccnc(N(C)C)n3)c2c1 — remaining binding (binding; 1 µM): 98%
Cc1nccc(COC(=O)N2C[C@@H]3[C@@H](CNC(=O)c4ccc5[nH]nnc5c4)[C@@H]3C2)n1 — remaining binding (cell-free assay; competition with immobilised ligand; 1 µM): 100%
C[C@H]1CCN(c2nccc(-c3cnn4ncccc34)n2)C1 — remaining binding (binding; 1 µM): 59%
O=C(O)[C@@H]1[C@@H](Cn2nnc3ccccc3c2=O)CC[C@H]1C(=O)c1ccc(OCCC2CCOCC2)cc1 — remaining binding (cell-free assay; competition with immobilised ligand; 1 µM): 100%
O=C(c1ccc(Nc2ncc(Cl)c(-c3cc4ccccc4s3)n2)cc1)N1CCC(N2CCCC2)CC1 — remaining binding (binding; competition with immobilised ligand; 1 µM): 18%
